ChEMBL document CHEMBL1122229, “alpha-adrenoreceptor reagents. 1. Synthesis of some 1,4-benzodioxans as selective presynaptic alpha 2-adrenoreceptor antagonists and potential antidepressants” (J Med Chem, 1983)
The source made the active and inactive calls. No cut-off for these calls is given here.

Assays:
[1] = In vitro antagonism at Alpha-2 adrenergic receptor in rat or mouse vas deferens relative to RX781094.; assay type: functional
Outline: (§1)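 Prostatic half of vas deferens from male Sprague–Dawley rats (200–250 g; Krebs, 30 °C, 95% O2/5% CO2, 0.1 Hz, 3-ms, 40 V) or from mice (magnesium-free Krebs, 100–140 V). Tension 0.5 g; isometric twitch recording. […] The concentration giving 50% reversal of the inhibition was compared with standard 5 in the same tissue.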

[2] = target: T1, Adrenergic receptor alpha-1 (Rattus norvegicus) (UniProt P15823+P23944+P43140); assay: In vitro postsynaptic agonist potency at alpha-1 adrenergic receptor in rat anococcygeus muscle relative to phenylephrine; assay type: functional, tissue-based
[3] = test system: Alpha-2 adrenergic receptor (Rattus norvegicus); assay: In vitro presynaptic agonist potency at Alpha-2 adrenergic receptor in rat or mouse vas deferens relative to clonidine; IA means inactive
[4] = target: T1, Adrenergic receptor alpha-1 (Rattus norvegicus); assay: Ratio of presynaptic antagonist potency to postsynaptic antagonist potency; assay type: functional
[5] = target: T1, Adrenergic receptor alpha-1 (Rattus norvegicus); assay: In vitro postsynaptic antagonist potency at alpha-1 adrenergic receptor in rat anococcygeus relative to compound 5 (RX781094); assay type: functional
[6] = target: T1, Adrenergic receptor alpha-1 (Rattus norvegicus); assay: In vitro postsynaptic antagonist potency at alpha-1 adrenergic receptor in rat anococcygeus relative to compound 5 (RX781094); IA means compound is inactive.; assay type: functional
[7] = target: Adrenergic receptor alpha-2 (Rattus norvegicus) (UniProt P22086+P19328+P22909); assay: In vitro presynaptic agonist potency at alpha-2 adrenergic receptor in rat or mouse vas deferens relative to clonidine; assay type: functional, tissue-based
Outline: (§2)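 Field-stimulated rat or mouse vas deferens under 0.5 g tension, at 0.1 Hz with 3-ms pulses, 30 °C, gassed with 95% O2/5% CO2. Contractions were recorded isometrically. Standard dose-response curves were run before and after each analogue curve. Potency was expressed relative to the standard in the same experiment.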

[8] = test system: Alpha-2 adrenergic receptor (Rattus norvegicus); assay: In vitro presynaptic agonist potency at alpha-2 adrenergic receptor in rat or mouse vas deferens relative to clonidine; IA means inactive
[9] = target: T2, Adenosine receptor A2b (Rattus norvegicus) (UniProt P29276); assay: In vitro presynaptic antagonist potency at alpha-2 adrenergic receptor in rat or mouse vas deferens; IA means inactive; assay type: functional; outline: as §1
T2 sequence (whole entry): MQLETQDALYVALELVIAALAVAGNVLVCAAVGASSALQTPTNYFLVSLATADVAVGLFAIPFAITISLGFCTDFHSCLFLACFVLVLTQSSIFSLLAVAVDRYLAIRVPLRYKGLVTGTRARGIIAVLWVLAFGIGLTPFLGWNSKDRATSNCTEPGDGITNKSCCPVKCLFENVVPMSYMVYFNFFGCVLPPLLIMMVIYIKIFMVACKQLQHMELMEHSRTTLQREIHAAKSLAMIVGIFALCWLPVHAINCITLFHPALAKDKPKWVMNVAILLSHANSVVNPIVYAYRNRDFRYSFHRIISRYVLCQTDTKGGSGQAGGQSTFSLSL

[10] = target: T1, Adrenergic receptor alpha-1 (Rattus norvegicus); assay: In vitro postsynaptic antagonist potency at alpha-1 adrenergic receptor in rat anococcygeus.; assay type: functional
[11] = test system: Alpha-1 adrenergic receptor (Rattus norvegicus); assay: In vitro postsynaptic agonist potency at alpha-1 adrenergic receptor in rat anococcygeus.
[12] = target: T1, Adrenergic receptor alpha-1 (Rattus norvegicus); assay: In vitro postsynaptic agonist potency at alpha-1 adrenergic receptor in rat anococcygeus muscle relative to phenylephrine; IA means inactive.; assay type: functional, tissue-based
Outline: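 Rat anococcygeus muscle (male Sprague–Dawley rats, 200–250 g) suspended at 0.5 g initial tension in a 50-mL organ bath. […] Standard dose-response curves were run before and after the analogue's curve.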

[13] = target: T2, Adenosine receptor A2b (Rattus norvegicus); assay: In vitro presynaptic agonist potency at Alpha-2 adrenergic receptor in rat or mouse vas deferens relative to clonidine; IA means inactive; assay type: functional, tissue-based; outline: as §2

T1 sequence (P15823 whole entry, looked up): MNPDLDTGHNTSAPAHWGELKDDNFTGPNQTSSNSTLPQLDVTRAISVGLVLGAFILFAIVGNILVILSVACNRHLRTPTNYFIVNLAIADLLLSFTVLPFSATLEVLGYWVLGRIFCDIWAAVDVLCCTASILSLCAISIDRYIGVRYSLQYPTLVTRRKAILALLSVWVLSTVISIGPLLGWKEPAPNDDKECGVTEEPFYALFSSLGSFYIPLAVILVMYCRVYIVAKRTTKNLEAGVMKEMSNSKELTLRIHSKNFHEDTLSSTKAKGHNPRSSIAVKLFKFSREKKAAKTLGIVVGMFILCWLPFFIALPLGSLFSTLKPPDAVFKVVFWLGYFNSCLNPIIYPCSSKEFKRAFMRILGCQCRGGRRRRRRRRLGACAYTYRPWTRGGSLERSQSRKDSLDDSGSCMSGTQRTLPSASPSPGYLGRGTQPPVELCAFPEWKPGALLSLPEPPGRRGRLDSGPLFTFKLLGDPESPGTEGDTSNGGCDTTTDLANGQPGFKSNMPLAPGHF
T1 sequence (P23944 whole entry, looked up): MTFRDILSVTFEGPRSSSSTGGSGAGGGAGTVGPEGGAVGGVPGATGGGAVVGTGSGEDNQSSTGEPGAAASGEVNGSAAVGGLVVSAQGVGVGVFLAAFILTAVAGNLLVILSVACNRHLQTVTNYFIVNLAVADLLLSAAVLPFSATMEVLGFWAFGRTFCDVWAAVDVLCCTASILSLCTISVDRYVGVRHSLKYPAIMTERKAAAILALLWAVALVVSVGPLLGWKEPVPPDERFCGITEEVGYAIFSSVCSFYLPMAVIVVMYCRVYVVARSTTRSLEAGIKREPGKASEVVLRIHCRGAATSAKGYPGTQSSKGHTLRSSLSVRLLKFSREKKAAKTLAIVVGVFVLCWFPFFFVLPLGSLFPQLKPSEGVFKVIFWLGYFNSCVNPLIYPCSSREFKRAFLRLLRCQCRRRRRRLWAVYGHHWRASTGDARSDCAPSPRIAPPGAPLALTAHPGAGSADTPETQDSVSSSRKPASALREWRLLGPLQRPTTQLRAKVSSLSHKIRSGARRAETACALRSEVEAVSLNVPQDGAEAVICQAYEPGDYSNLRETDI
T1 sequence (P43140 whole entry, looked up): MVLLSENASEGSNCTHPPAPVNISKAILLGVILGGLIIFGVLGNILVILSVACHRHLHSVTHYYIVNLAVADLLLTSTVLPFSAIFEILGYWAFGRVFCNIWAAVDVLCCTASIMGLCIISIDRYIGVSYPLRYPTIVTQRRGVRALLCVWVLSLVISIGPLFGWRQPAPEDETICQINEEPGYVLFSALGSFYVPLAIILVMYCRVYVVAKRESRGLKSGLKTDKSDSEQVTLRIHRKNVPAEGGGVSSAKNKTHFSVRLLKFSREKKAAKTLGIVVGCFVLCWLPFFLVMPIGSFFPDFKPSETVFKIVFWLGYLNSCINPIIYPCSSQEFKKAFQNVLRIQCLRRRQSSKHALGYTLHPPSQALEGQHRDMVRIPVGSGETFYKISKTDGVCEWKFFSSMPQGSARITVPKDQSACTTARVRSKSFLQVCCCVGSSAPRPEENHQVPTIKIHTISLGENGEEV

Row | Compound | Antagonist potency [1] | Agonist potency [2] | Agonist potency [3] | Antagonist potency [5] | Agonist potency [7] | further results
1 | Brc1cc2c(cc1Br)OC(C1=NCCN1)CO2 (stereo unspecified) | 0.001 | 0.02 | inactive | 0.1 |  | Selectivity [4]: 0.01
2 | COc1ccccc1OCC1=NCCN1 |  | 10 |  |  | 0.001 | Antagonist potency [6]: inactive; Antagonist potency [8]: inactive
3 | Oc1cc2c(cc1O)OC(C1=NCCN1)CO2 (stereo unspecified) |  |  |  |  | 0.0006 | Antagonist potency [9]: inactive; Antagonist potency [10]: > 6; Agonist potency [11]: 0.018
4 | N/C(=N\CC(=O)O)C1COc2ccccc2O1 (stereo unspecified) | <0.0003 |  | inactive | < 0.023 |  | Agonist potency [12]: inactive
5 | CC(C)c1cccc2c1OCC(C1=NCCN1)O2 (stereo unspecified) |  | 0.5 |  | 1 | 0.1 | Antagonist potency [13]: inactive
